Shown is part of a subset that was picked to be rich in hits.
H69AR growth 86K: blocks growth of human H69AR lung tumor cells | H69AR lung tumor viability, ATP luminescence, 72 h; hits give low values | viability, % at 10 µM | 6% of 85,000 active;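 active = viability at or below 40%; inactive = viability above 40%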;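 note: multidrug resistant small cell line overexpressing MRP-1 efflux transporter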
Lung fibro prol: blocks proliferation of human lung fibroblasts. LL 47 human lung fibroblast viability, ATP luminescence; hits give low values. 1.1% of 85,000 active. viability, % at 10 µM;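 active = viability at or below 50% in the single dose screen; inactive = viability above 50%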;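 note: compound exposure lasted 72 h before the ATP readout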
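Assay system: human lung fibroblast line LL 47, low passage. Input: 1,150 fibroblasts seeded per well. Times: overnight cell rest, 72 h compound treatment at 37 °C. Evaluation: % viability of median cell-only signal. Technique: luminescent ATP detection, CellTiter-Glo. Control set: cell-only wells, no compound.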
HUVEC inhibit: blocks proliferation of human endothelial cells | HUVEC proliferation, CellTiter-Glo luminescence, 72 h; hits give low values | viability, % at 10 µM (by protocol) | 1.1% of 86,000 active;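 active = viability at or below 30%; inactive = viability above 30%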
PTEN del growth: suppresses growth of cells with PTEN deletion; viability, % at 10 µM; 1.2% of 140,000 active; AID 827; HCT116 PTEN-null viability, CellTiter-Glo, 60 h; hits give low values;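 active = viability at or below a set limit, 4 SD under the median of all tested compounds, cut at about 3.7% in these data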;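 note: PTEN knockout HCT116 line with beta catenin targeted HCT116 as companion control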
HCT116 bCat-KO: beta-catenin-lacking colon tumor cell growth suppression; HCT116 beta-catenin knockout viability, CellTiter-Glo, 60 h; hits give low values; viability, % at 10 µM; 1.5% of 140,000 active;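 active = viability at or under a set limit, the compound median less 4 SD, cut at about 6% in these data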
Large screens that a line does not name were inactive.

C=CCn1c(=O)/c(=C/c2ccc(F)cc2)s/c1=C(\C#N)c1nnc2n1CCCCC2	H69AR growth 86K 39.2
CCCc1ccc(OCc2nc(-c3ccc(NC(=O)c4cccs4)cc3)no2)cc1	none (no result: H69AR growth 86K, Lung fibro prol, HUVEC inhibit)
Cc1ccc(NS(=O)(=O)c2ccc3c(c2)c(=O)n(C)c(=O)n3C)cc1F	none
CCCSc1nc(SCC(=O)NCc2ccccc2)c2c3c(sc2n1)COC(C)(C)C3	none
COc1ccccc1CC(=O)Nc1ccc(-c2noc(COc3cccc(C)c3C)n2)cc1	H69AR growth 86K 38.1
Cc1ccc2oc(-c3cccc(NC(=O)/C=C/c4cccc([N+](=O)[O-])c4)c3C)nc2c1	none (no result: H69AR growth 86K, Lung fibro prol, HUVEC inhibit)
O=C(Nc1cc(C(F)(F)F)ccc1-n1cncn1)c1ccc(-c2ccccc2)cc1	none
O/N=C(\c1ccc(Cl)cc1)c1cc2ccccc2o1	H69AR growth 86K 1.9
COc1ccc(/C=N/n2c(SC)nnc2-c2ccccc2)cc1C	H69AR growth 86K 26.2
O=C(NC(=S)Nc1ccc(S(=O)(=O)Nc2nccs2)cc1)c1cccc(F)c1	none (no result: H69AR growth 86K, Lung fibro prol, HUVEC inhibit)
O=C(Nc1nc2ccc(S(=O)(=O)N3CCCC3)cc2s1)C1CCCCC1	H69AR growth 86K 22.7, Lung fibro prol 46.6
Oc1ccc(F)cc1-c1cc(-c2ccc3c(c2)OCCO3)n[nH]1	H69AR growth 86K 37
CCOc1cc(/C=C\c2[nH]c(=O)[nH]c(=O)c2[N+](=O)[O-])ccc1OC(C)CC (configuration not stated)	HUVEC inhibit 15.3
COc1ccccc1CC(=O)Nc1ccc(-c2noc(COc3ccc(Br)cc3)n2)cc1	H69AR growth 86K 19.3
Cc1c(NC(=O)c2ncn[nH]2)cccc1-c1nc2ccccc2s1	none (no result: H69AR growth 86K, Lung fibro prol, HUVEC inhibit)
Cc1cc(C)c2oc(C(=O)Nc3ccc(S(=O)(=O)N4CCCC(C)C4)cc3)cc(=O)c2c1 (configuration not stated)	none (no result: H69AR growth 86K, Lung fibro prol, HUVEC inhibit)
COc1cc(SC#N)ccc1N=Cc1c(C)[nH]n(-c2ccc(C)c(C)c2)c1=O	PTEN del growth 0.3, HCT116 bCat-KO 0.8 (no result: H69AR growth 86K, Lung fibro prol, HUVEC inhibit)
O=C(/C=C/c1ccc(F)cc1)c1ccccc1Br	PTEN del growth 2.2, HCT116 bCat-KO 2.6 (no result: H69AR growth 86K, Lung fibro prol, HUVEC inhibit)
NS(=O)(=O)c1ccc(S(=O)(=O)N2CCCC2)cc1	none
Nc1cc(=O)[nH]c(SCc2nc3ccccc3n2Cc2ccccc2)n1	none
COc1ccc(CCC(=O)Nc2nc3ccccc3[nH]2)cc1OC	none
O=C(OC(C(=O)NCC1CCCO1)c1ccccn1)c1cccs1 (configuration not stated)	none
CN(C)CCNC(=O)/C(=C/c1ccc(-c2cccc(Cl)c2)o1)NC(=O)c1ccccc1	PTEN del growth 1.6, HCT116 bCat-KO 1.6 (no result: H69AR growth 86K, Lung fibro prol, HUVEC inhibit)
Cc1nc(-c2ccccc2)cc(N2CCCC2)n1	none (no result: H69AR growth 86K, Lung fibro prol, HUVEC inhibit)
Cc1ccc(NC(=O)N2C(=O)C3(OCCO3)c3ccccc32)cc1	none (no result: H69AR growth 86K)
CCOc1cc2[nH]c(=O)n(Cc3cccc(OC)c3)c(=O)c2cc1OCC	H69AR growth 86K 21
O=c1c2cc3ccccc3n2cnn1Cc1ccccc1F	H69AR growth 86K 17
N=c1c2c(-c3ccccc3)c(-c3ccccc3)n(Cc3ccco3)c2ncn1Cc1ccco1	H69AR growth 86K 1.4, HUVEC inhibit 2.7, PTEN del growth 1.4, HCT116 bCat-KO 1.5 (no result: Lung fibro prol)
COc1ccc(NC(=O)c2oc3ccccc3c2NC(=O)COc2ccccc2OC)c(OC)c1	H69AR growth 86K 19, HUVEC inhibit 7.2
CCN(c1ccc(NC(=O)COC(=O)CCC(=O)c2ccc(F)cc2)cc1)C(C)C	none (no result: H69AR growth 86K, Lung fibro prol, HUVEC inhibit)
CCOC(=O)CNC(=O)CSc1nnc(Cn2cnc3ccccc32)n1C	none (no result: H69AR growth 86K)
O=C([C@H](Cc1ccccc1)NS(=O)(=O)c1ccc(Cl)cc1)N1CC[C@@]2(O)CCCC[C@H]2C1	none
Cc1ccc(C(=O)CSC2=C(C#N)C(c3ccco3)C3=C(CC(C)(C)CC3=O)N2)cc1 (configuration not stated)	none
COc1ccc(Cl)cc1NC(=O)Cn1c(=O)n2nc(C)nc2c2ccccc21	H69AR growth 86K 0.9
O=C(Cc1cccs1)N/N=C/C(Br)=C/c1ccccc1	none (no result: H69AR growth 86K, Lung fibro prol, HUVEC inhibit)
CCCCn1nc(C(=O)N[C@@H](CCSC)c2nc3ccccc3[nH]2)c2ccccc2c1=O	H69AR growth 86K 36
C(=C1/CCCC2=C1Nc1ncnn1C2c1ccccc1)/c1ccccc1 (configuration not stated)	H69AR growth 86K 0.8, Lung fibro prol 4.1, HUVEC inhibit 13, PTEN del growth 1.5, HCT116 bCat-KO 1.5
O=C(Oc1c(Cl)cc(Cl)c2cccnc12)c1cccc([N+](=O)[O-])c1	HCT116 bCat-KO 4.4 (no result: H69AR growth 86K, Lung fibro prol, HUVEC inhibit)
Cc1cc(=O)[nH]c2c1cnn2Cc1ccccc1	none
Cc1nc(SCC(=O)c2c(C)[nH]c3ccccc23)c2c(=O)n(C)c(=O)n(CC(C)C)c2n1	H69AR growth 86K 39.5 (no result: PTEN del growth, HCT116 bCat-KO)
N#C/C(=C(/O)COC(=O)c1ccc2c(c1)OCCO2)c1nc2ccccc2[nH]1	none (no result: Lung fibro prol)
COc1cc(NS(=O)(=O)c2ccc(Br)cc2)c(OC)cc1NC(=O)c1ccco1	none

Screens deposited in PubChem BioAssay by SRMLSC.
